Laboratory results reported in ChEMBL document CHEMBL4837227, “Discovery and development of 2-aminobenzimidazoles as potent antimalarials” (Eur J Med Chem, 2021).
Values after ≈ are worked out from the molar mass of the structure shown. Active and inactive are the calls of the source. The rule behind the calls is not given here.

Legend:
[1] = system: Plasmodium falciparum; assay: Antimalarial activity against Plasmodium falciparum 3D7 assessed as reduction in parasite growth measured after 72 hrs by Monash assay based fluorescence analysis; type: functional, organism-based; conditions: 3D7, 72 h
How it was run: (§1)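 Asynchronous P. falciparum cultures were grown continuously in complete RPMI with 25 mM HEPES, 0.5% Albumax II, 0.37 mM hypoxanthine and 2.0 g/l bicarbonate. They were exposed to serially diluted compound for 72 h. Controls were DMSO (0.01%) and a reference positive control. Fluorescence was read after 2 h in the dark at room temperature. IC50 is mean SEM from technical duplicate or triplicate, at least three biological replicates.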

[2] = system: Plasmodium falciparum 3D7; assay: (§2) Binding affinity to Plasmodium falciparum 3D7 AMA1 (104 to 438 residues) expressed in Escherichia coli BL21(DE3) by surface plasmon resonance assay
[3] = system: Plasmodium falciparum; assay: Antimalarial activity against artemisinin-resistant Plasmodium falciparum Cam3.II^C580Y expressing K13 mutant assessed as reduction in parasite growth measured after 72 hrs by Monash assay based fluorescence analysis; type: functional, organism-based
How it was run: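 Asynchronous culture, 72 h compound exposure. Compounds prepared at […] (twice the top concentration) in complete RPMI (25 mM HEPES, 0.5% Albumax II, 0.37 mM hypoxanthine, sodium bicarbonate), then serially diluted. Fluorescence read after 2 h room-temperature dark incubation. Negative control 0.01% DMSO. IC50 as mean SEM, n ≥ 3 biological replicates, each in technical duplicate or triplicate.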

[4] = Selectivity index, ratio of IC50 for cytotoxicity against human HEK293 cells to antiplasmodial activity against Plasmodium falciparum 3D7; type: toxicity, cell-based; conditions: read-out: Ratio IC50
[5] = system: HEK293; assay: Cytotoxicity against human HEK293 cells assessed as reduction in cell viability at 50 uM measured after 24 hrs by MTT assay; conditions: hek293, 24 h
[6] = system: Plasmodium falciparum; assay: Antimalarial activity against artemisinin-sensitive Plasmodium falciparum Cam3.II^rev expressing wild type K13 assessed as reduction in parasite growth measured after 72 hrs by Monash assay based fluorescence analysis; type: functional, organism-based; how it was run: as §1
[7] = Metabolic stability in mouse liver microsomes assessed as intrinsic clearance at 1 uM measured per mg protein for 60 mins in presence of NADPH regenerating system by LC-MS analysis; type: ADME, Microsome; conditions: read-out: CLH
How it was run: (§3)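 Compound was incubated at 37 °C with liver microsomes at 0.4 mg/mL protein. The reaction was started with an NADPH-regenerating system and quenched at time points over 60 min with acetonitrile containing diazepam as internal standard. No-NADPH controls were quenched at 2, 30 and 60 min.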

[8] = Metabolic stability in mouse liver microsomes assessed as half-life at 1 uM measured for 60 mins in presence of NADPH regenerating system by LC-MS analysis; type: ADME, Microsome; how it was run: as §3
[9] = Kinetic solubility of the compound at pH 2 measured after 30 mins by nephelometry; type: physicochemical; conditions: buffer, read-out: Kinetic_solubility
How it was run: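 Compound in DMSO was spiked into 0.01 M HCl (pH ~2.0) at a final DMSO of 1%. After 30 min, nephelometry gave a solubility range.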

[10] = Metabolic stability in human liver microsomes assessed as half-life at 1 uM measured for 60 mins in presence of NADPH regenerating system by LC-MS analysis; type: ADME, Microsome; how it was run: as §3
[11] = Kinetic solubility of the compound at pH 6.5 measured after 30 mins by nephelometry; conditions: buffer, read-out: Kinetic_solubility
[12] = Metabolic stability in human liver microsomes assessed as intrinsic clearance at 1 uM measured per mg protein after 60 mins in presence of NADPH regenerating system by LC-MS analysis; type: ADME, Microsome; conditions: read-out: CLH; how it was run: as §3
[13] = system: Plasmodium falciparum; assay: Antimalarial activity against synchronous ring stage of Plasmodium falciparum 3D7 assessed as parasite growth inhibition incubated for 72 hrs by Griffith assay based fluorescence analysis; type: functional, organism-based; conditions: 3D7, 72 h
How it was run: (§4)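 22-point dose-response, 3 per log, final 40 µM top, 0.4% DMSO. 72 h at 37 °C under 90% N2/5% CO2/5% O2. DAPI stain, confocal imaging. IC50 from 4-parameter fit normalised to in-plate puromycin and DMSO controls.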

[14] = Selectivity index, ratio of IC50 for antimalarial activity against Plasmodium falciparum Dd2 to IC50 of antimalarial activity against Plasmodium falciparum 3D7; type: functional
[15] = system: Plasmodium falciparum; assay: Antimalarial activity against synchronous ring stage of Plasmodium falciparum Dd2 assessed as parasite growth inhibition incubated for 72 hrs by Griffith assay based fluorescence analysis; type: functional, organism-based; conditions: Dd2, 72 h; how it was run: as §4
[16] = as §2
[17] = system: Plasmodium falciparum; assay: Selectivity index, ratio of IC50 for antimalarial activity against PfATP4 inhibitor SJ557733-resistant Plasmodium falciparum Dd2 to IC50 of antimalarial activity against Plasmodium falciparum Dd2; type: functional
[18] = system: Plasmodium falciparum; assay: Antiplasmodial activity against PfATP4 inhibitor SJ557733-resistant Plasmodium falciparum Dd2 assessed as reduction in parasite growth incubated for 72 hrs by Griffith assay based fluorescence analysis; type: functional, organism-based; conditions: Dd2, 72 h; how it was run: as §4

SMILES: Nc1nc2ccccc2n1-c1cccc(Cl)c1O
- IC50 [1]: > 500 nM

SMILES: Nc1nc2ccccc2n1-c1ccccc1F
- Activity [2]: inactive
- IC50 [1]: > 500 nM

SMILES: Nc1nc2ccccc2n1[C@H]1CCCC[C@@H]1O
- IC50 [1]: > 500 nM

SMILES: Nc1nc2ccccc2n1-c1ccc2ccccc2c1O
- IC50 [3]: 114 nM
- selectivity ratio [4]: > 1000
- IC50 [1]: 38 nM
- Activity [5]: Non-Toxic
- IC50 [6]: 105 nM

SMILES: CCCNc1nc2ccccc2n1-c1ccccc1O
- IC50 [1]: > 500 nM

SMILES: Cc1cc(C)c(O)c(-n2c(N)nc3ccccc32)c1
- microsomal CLint at 1 µM [7]: 476 µL/min/mg
- half-life at 1 µM [8]: 0.0667 h
- solubility kinetic at 0.5 h [9]: > 100 µg/mL
- half-life at 1 µM [10]: 2.88 h
- IC50 [3]: 139 nM
- solubility kinetic at 0.5 h [11]: 12.5 µg/mL (≈ 49.3 µM)
- selectivity ratio [4]: > 1000
- IC50 [1]: 23 nM
- Activity [5]: Non-Toxic
- IC50 [6]: 133 nM
- microsomal CLint at 1 µM [12]: 10 µL/min/mg

SMILES: Nc1nc2ccccc2n1-c1cnccc1O
- IC50 [1]: > 500 nM

SMILES: CCc1nc(N)nc(N)c1-c1ccc(Cl)cc1 [PYRIMETHAMINE]
- IC50 [13]: 4.7 nM
- Ratio IC50 [14]: > 8000
- IC50 [15]: > 40000 nM

SMILES: COc1ccc(O)c(-n2c(N)nc3ccccc32)c1
- IC50 [1]: > 500 nM

SMILES: Nc1nc2ccccc2n1-c1ccccc1CO
- Activity [2]: inactive
- IC50 [1]: > 500 nM

SMILES: Nc1nc2ccccc2n1-c1ncccc1O
- IC50 [1]: > 500 nM

SMILES: Oc1ccccc1-n1c(NC2CCCCC2)nc2ccccc21
- IC50 [1]: 333 nM

SMILES: Nc1nc2ccccc2n1[C@H]1CCC[C@@H]1O
- IC50 [1]: > 500 nM

SMILES: Nc1ccc(-n2c(N)nc3ccccc32)cc1
- Activity [2]: inactive
- IC50 [1]: > 500 nM

SMILES: CC(C)CNc1nc2ccccc2n1-c1ccccc1O
- IC50 [1]: 356 nM

SMILES: COc1ccc2nc3cc(Cl)ccc3c(Nc3cc(CN4CCCC4)c(O)c(CN4CCCC4)c3)c2n1 [PYRONARIDINE]
- IC50 [13]: 7.4 nM
- Ratio IC50 [14]: 1.1
- IC50 [15]: 8.3 nM

SMILES: Nc1nc2ccccc2n1-c1cccc2cc[nH]c12
- IC50 [1]: > 500 nM

SMILES: Nc1nc2ccccc2n1-c1ccc(F)cc1O
- IC50 [1]: 188 nM

SMILES: CCCCNc1nc2ccccc2n1-c1ccccc1O
- IC50 [1]: 278 nM

SMILES: Oc1cccc(-c2nc3ccccc3[nH]2)c1
- Kd [16]: 800000 nM

SMILES: Cc1ccc(-n2c(N)nc3ccccc32)cc1
- Activity [2]: inactive
- IC50 [1]: > 500 nM

SMILES: Nc1nc2ccccc2n1-c1cccc(F)c1O
- IC50 [1]: > 500 nM

SMILES: COc1ccc(-n2c(N)nc3ccccc32)cc1
- Activity [2]: inactive
- IC50 [1]: > 500 nM

SMILES: Nc1nc2ccccc2n1-c1cc(F)ccc1O
- IC50 [1]: 90 nM

SMILES: COc1ccccc1-n1c(N)nc2ccccc21
- Activity [2]: inactive
- IC50 [1]: > 500 nM

SMILES: Cc1cc(O)c(-n2c(N)nc3ccccc32)cc1C
- microsomal CLint at 1 µM [7]: 76 µL/min/mg
- half-life at 1 µM [8]: 0.383 h
- solubility kinetic at 0.5 h [9]: > 100 µg/mL
- half-life at 1 µM [10]: 2.15 h
- IC50 [3]: 63 nM
- solubility kinetic at 0.5 h [11]: 12.5 µg/mL (≈ 49.3 µM)
- selectivity ratio [4]: > 1000
- IC50 [1]: 6.4 nM
- Activity [5]: Non-Toxic
- IC50 [6]: 47 nM
- microsomal CLint at 1 µM [12]: 13 µL/min/mg

SMILES: N#Cc1cc(NC(=O)[C@H]2c3ccccc3C(=O)N(CC(F)(F)F)[C@@H]2c2cccnc2)ccc1F [SJ-733]
- Ratio IC50 [17]: > 135
- IC50 [18]: > 8000 nM
- IC50 [15]: 58.7 nM

SMILES: Oc1ccccc1-n1cnc2ccccc21
- IC50 [1]: > 500 nM

SMILES: Nc1nc2ccccc2n1-c1c(O)cccc1F
- IC50 [1]: 321 nM

SMILES: Nc1nc2ccccc2n1-c1ccc(Cl)cc1O
- IC50 [1]: 164 nM

SMILES: Nc1ccccc1-n1c(S)nc2ccccc21
- IC50 [1]: > 500 nM

SMILES: Nc1nc2ccccc2n1-c1ccc2cccnc2c1O
- IC50 [1]: > 500 nM

SMILES: Cc1cccc(-n2c(N)nc3ccccc32)c1O
- IC50 [1]: 61 nM
